From PubChem BioAssay
Pf Dd2 inh: blocks growth of Plasmodium falciparum Dd2 parasites. P. falciparum Dd2 growth, SYBR Green, 72 h; hits give low values. activity change, % at 10 µM. 2.3% of 94,000 active; in the data active means activity change below about -80%; inconclusive means no clear call, values can overlap the other calls
T cruzi growth-1: T. cruzi proliferation inhibition; T. cruzi beta-gal in NIH3T3, GalScreen luminescence, 90 h; inhibition, % at 8.34 µM; 5.9% of 77,000 active;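 active means mean inhibition above about 93%, with at least 55% of replicates each passing it, limit read from the data, passing the limit was not always enough; inconclusive means only one of those two conditions holds; inactive means neither condition holds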
IDH1 R132H inh: blocks human IDH1 R132H reductase activity. inhibition, % at 10 µM. 0.18% of 70,000 active. diaphorase/resazurin fluorescence, 60 min; in the data active means inhibition above about 34%; inconclusive means no clear call, values can overlap the other calls; inactive means below about 11%;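 further: 0% = DMSO and 100% = no enzyme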
GASC1 inh: blocks human GASC-1 (KDM4C) demethylase activity. 0.15% of 96,000 active. inhibition, % at 12.5 µM. Q9H3R0. GST-KDM4C 2-372, H3K9me3 peptide, LANCE TR-FRET;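 active means mean replicate inhibition above about 25%, with at least 55% of replicates also reaching it, limit read from the data, passing the limit was not always enough; inconclusive means only one of those two conditions met; inactive means neither condition met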
Target sequence (Q9H3R0 2-372 limits assumed): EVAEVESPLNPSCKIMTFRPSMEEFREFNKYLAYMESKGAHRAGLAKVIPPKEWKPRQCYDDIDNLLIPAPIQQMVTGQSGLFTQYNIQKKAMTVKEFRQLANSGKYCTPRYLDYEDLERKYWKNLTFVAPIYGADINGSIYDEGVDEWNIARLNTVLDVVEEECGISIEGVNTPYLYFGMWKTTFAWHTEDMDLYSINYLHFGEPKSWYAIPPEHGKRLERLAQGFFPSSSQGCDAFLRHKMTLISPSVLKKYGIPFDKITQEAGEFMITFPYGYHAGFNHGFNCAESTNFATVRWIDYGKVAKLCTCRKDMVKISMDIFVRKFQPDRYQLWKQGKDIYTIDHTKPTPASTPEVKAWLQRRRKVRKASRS
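Material: GST-tagged GASC-1 (JMJD2C) catalytic fragment, aa 2-372. Input: enzyme final amount 10 nM. Medium: HEPES buffer, pH 7.5, plus ascorbate. Reagent: H3K9me3 peptide substrate, Fe(II), 2-oxoglutarate. Doses: single dose. Times: reaction 30 min RT, detection step 1 h RT. Measured by: LANCE TR-FRET. Evaluation: Fall in 671/618 emission ratio as inhibition.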
T cruzi growth-2: inhibitors of T. cruzi proliferation; T. cruzi beta-gal in NIH3T3, GalScreen luminescence, 90 h; 72% of 5,600 active; inhibition, % at 8.35 µM; shares compounds with T cruzi growth-1;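 active means mean replicate inhibition above about 95% and at least 55% of replicates individually reaching it, limit read from the data; inconclusive means only one of the two criteria is met; inactive means neither criterion is met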
T cruzi growth-3: blocks T. cruzi growth in NIH3T3 host cells. T. cruzi beta-gal in NIH3T3, GalScreen luminescence, 90 h. inhibition, % at 2.09 µM. shares compounds with T cruzi growth-1. 21% of 5,600 active;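 active means mean inhibition above about 95%, with at least 55% of replicates also reaching it, limit read from the data; inconclusive means meets just one of the two conditions; inactive means meets neither condition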;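 further: plate controls were neutral control median for no effect and positive control median for full effect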
3T3 cytotox: kills mouse NIH/3T3 fibroblasts; shares compounds with T cruzi growth-1; NIH/3T3 viability, CellTiter-Glo ATP luminescence, 90 h; cytotoxicity (signal decrease), % at 8.35 µM; 14% of 5,600 active;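 active means mean signal decrease across replicates above about 35% based on untreated-well scatter, with enough replicates individually passing, limit read from the data; inconclusive means no rule stated though some were filed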;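 further: 0% = median of neutral control wells and 100% = median of positive control wells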
NIH3T3 tox 2: NIH/3T3 (mouse) viability loss | shares compounds with T cruzi growth-1 | NIH/3T3 viability, CellTiter-Glo ATP luminescence, 90 h | inhibition, % at 24.9 µM | 56% of 5,600 active;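 active means mean loss of cell viability signal at or above a set limit, and enough replicates individually reaching it; inconclusive means meets only the mean limit or only the replicate share; inactive means meets neither condition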;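 further: 0% = median of neutral control wells and 100% = median of positive control wells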
Active calls of the source: *. A selection: hits, their analogues and other compounds. The true share with any hit is near 5.8%.

For C[C@H](CO)N1C[C@H](C)[C@H](CN(C)C(=O)Nc2ccc(F)cc2)Oc2c(NC(=O)CCCCCC(=O)Nc3ccccc3N)cccc2C1=O the results were Pf Dd2 inh -77.6, IDH1 R132H inh 0.3 and GASC1 inh -0.8.
`C[C@@H]1CN([C@@H](C)CO)C(=O)c2c(c3ccccc3n2C)-c2ccccc2CO[C@H]1CN(C)C(=O)Nc1ccnc(N2CCOCC2)c1` gave Pf Dd2 inh -63.4 and GASC1 inh 2.5.
For C[C@H]1CN([C@@H](C)CO)S(=O)(=O)c2ccc(C#CC3CC3)cc2O[C@H]1CN(C)Cc1cccc(F)c1 the results were Pf Dd2 inh -27.5, IDH1 R132H inh -1.5 and GASC1 inh 9.3.
`CC(=O)N1CCCCN2[C@H](CO)[C@@H](c3ccc(C#Cc4ccccc4F)cc3)[C@@H]2C1` gave Pf Dd2 inh -24.0, T cruzi growth-1 113.3*, GASC1 inh -0.2, T cruzi growth-2 108.2*, T cruzi growth-3 39.9, 3T3 cytotox 36.3* and NIH3T3 tox 2 101.1*.
`O=C(Nc1ccccc1)N1CCCCN2[C@H](C1)[C@H](c1ccc(C3=CCCCC3)cc1)[C@@H]2CO` gave Pf Dd2 inh -74.1, T cruzi growth-1 110.2*, GASC1 inh -0.8, T cruzi growth-2 108.9*, T cruzi growth-3 78.2, 3T3 cytotox 16.5 and NIH3T3 tox 2 79.2*.
Screening CC(C)NC(=O)N[C@@H]1C=C[C@@H](CC(=O)NCc2ccc(Oc3ccccc3)cc2)O[C@@H]1CO returned Pf Dd2 inh 1.1, T cruzi growth-1 -0.5, IDH1 R132H inh 0.2 and GASC1 inh -1.0.
For COCC(=O)N1CCCCN2[C@H](C1)[C@H](c1ccc(C#Cc3ccc(OC)cc3)cc1)[C@@H]2CO the results were Pf Dd2 inh -33.0, T cruzi growth-1 104.7*, GASC1 inh -0.7, T cruzi growth-2 95.1*, T cruzi growth-3 36.4, 3T3 cytotox 19.5 and NIH3T3 tox 2 89.0*.
`CCOC(=O)CCCSc1nc2c(c(C(F)(F)F)c1C#N)CC(C)CC2` (stereo not given) gave IDH1 R132H inh -0.3.
C[C@@H]1CN([C@@H](C)CO)C(=O)c2cccc(NC(=O)c3ccc(-c4nccs4)cc3)c2O[C@@H]1CN(C)Cc1ccc(C(F)(F)F)cc1 was read as Pf Dd2 inh -78.2, T cruzi growth-1 inconclusive, IDH1 R132H inh 0.4, GASC1 inh -3.0, T cruzi growth-2 110.9*, T cruzi growth-3 102.4*, 3T3 cytotox -55.8 and NIH3T3 tox 2 7.2.
`C[C@H](CO)N1C[C@H](C)[C@@H](CN(C)Cc2ccc(C(F)(F)F)cc2)OCCCC[C@H](C)Oc2ccc(NS(C)(=O)=O)cc2C1=O` gave Pf Dd2 inh -24.6, T cruzi growth-1 92.8*, IDH1 R132H inh 0.4, GASC1 inh -0.2, T cruzi growth-2 109.0*, T cruzi growth-3 32.4, 3T3 cytotox 21.0 and NIH3T3 tox 2 53.5*.
`COCC#Cc1cnc2c(c1)C(=O)N([C@H](C)CO)C[C@H](C)[C@H](CN(C)S(C)(=O)=O)O2` gave Pf Dd2 inh 34.9, T cruzi growth-1 -27.2, IDH1 R132H inh 0.1 and GASC1 inh 0.5.
`COc1ccc(CCNS(=O)(=O)c2cc([N+](=O)[O-])ccc2C)cc1OC` gave IDH1 R132H inh -0.3.
Screening COc1ccc(CN(C)C[C@@H]2OCCCC[C@@H](C)Oc3ccc(NC(=O)Nc4ccc(OC)cc4)cc3C(=O)N([C@H](C)CO)C[C@H]2C)cc1 returned Pf Dd2 inh inconclusive and T cruzi growth-1 90.4.
For O=C(Nc1cc(F)ccc1F)N[C@@H]1CC[C@@H](CCn2cc(C3CC3)nn2)O[C@H]1CO the results were Pf Dd2 inh 15.0, T cruzi growth-1 8.3, IDH1 R132H inh -0.4 and GASC1 inh 1.9.
Screening Cc1ccc(S(=O)(=O)Nc2ccc3c(c2)C(=O)N([C@@H](C)CO)C[C@H](C)[C@H](CN(C)C(=O)Nc2cccc4ccccc24)OCCCC[C@H](C)O3)cc1 returned Pf Dd2 inh inconclusive, T cruzi growth-1 105.4*, GASC1 inh 1.2, T cruzi growth-2 106.0*, T cruzi growth-3 83.9, 3T3 cytotox -29.1 and NIH3T3 tox 2 1.8.
N#C[C@H]1N[C@H](CO)[C@H]1c1ccc(C#CC2CCCC2)cc1 was read as Pf Dd2 inh 3.8, T cruzi growth-1 100.6*, GASC1 inh 3.6, T cruzi growth-2 98.6*, T cruzi growth-3 68.3, 3T3 cytotox 4.8 and NIH3T3 tox 2 26.6*.
`Cc1ccc(S(=O)(=O)N(C)C[C@H]2Oc3c(NC(=O)Nc4ccccc4)cccc3C(=O)N([C@H](C)CO)C[C@H]2C)cc1` gave Pf Dd2 inh -36.9, T cruzi growth-1 100.8*, IDH1 R132H inh 0.3, GASC1 inh -0.1, T cruzi growth-2 inconclusive, T cruzi growth-3 19.8, 3T3 cytotox 5.9 and NIH3T3 tox 2 47.8*.
`C[C@H](CO)N1C[C@H](C)[C@H](CN(C)C(=O)Nc2ccc(C(F)(F)F)cc2)OCCCC[C@H](C)Oc2ccc(NC(=O)c3ccncc3)cc2C1=O` gave Pf Dd2 inh -67.8, T cruzi growth-1 107.4*, GASC1 inh 0.0, T cruzi growth-2 108.7*, T cruzi growth-3 99.1*, 3T3 cytotox 22.6 and NIH3T3 tox 2 37.2*.
For C[C@H](CO)N1C[C@H](C)[C@@H](CN(C)C(=O)CC2CC2)Oc2cc(C#CCN(C)C)ccc2S1(=O)=O the results were Pf Dd2 inh -18.7, T cruzi growth-1 96.2*, IDH1 R132H inh 0.2, GASC1 inh 0.0, T cruzi growth-2 97.8*, T cruzi growth-3 90.4, 3T3 cytotox -5.8 and NIH3T3 tox 2 11.7.
For CN(C)CCCNC(=O)C[C@H]1CC[C@H]2[C@H](COc3ccc(NC(=O)c4ccc5c(c4)OCO5)cc3C(=O)N2C)O1 the results were Pf Dd2 inh 9.3, T cruzi growth-1 -55.6 and GASC1 inh 2.7.
`C[C@@H]1CN([C@H](C)CO)C(=O)c2cc(NC(=O)CCCCCC(=O)Nc3ccccc3N)ccc2O[C@@H](C)CCCCO[C@@H]1CN(C)S(=O)(=O)c1ccc(Cl)cc1` gave Pf Dd2 inh -77.9, T cruzi growth-1 79.1, IDH1 R132H inh -0.5 and GASC1 inh -0.4.
CCCC#Cc1ccc([C@@H]2[C@H]3CN(S(=O)(=O)Cc4ccccc4)CCCCN3[C@H]2CO)cc1 was read as Pf Dd2 inh -14.5, T cruzi growth-1 80.6 and GASC1 inh -1.6.
